# NadD block – inhibitors of Staphylococcus aureus NadD; purified NadD enzyme, colorimetric absorbance read-out; inhibition, % at 20 µM; 360,000 tested, 0.78% active; in the data active = inhibition above about 26%
# LMPTP inh – blocks human LMPTP phosphatase; inhibition, % at 20 µM; recombinant LMPTP-A, OMFP fluorogenic substrate, fluorescence intensity; P24666; 360,000 tested, 0.22% active;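 active = compounds that cut the enzyme signal by at least half of the control window in the single-dose screen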;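 also: plate controls were DMSO wells with enzyme plus substrate for no effect and substrate without enzyme for full effect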
# Target sequence (P24666 whole entry, looked up): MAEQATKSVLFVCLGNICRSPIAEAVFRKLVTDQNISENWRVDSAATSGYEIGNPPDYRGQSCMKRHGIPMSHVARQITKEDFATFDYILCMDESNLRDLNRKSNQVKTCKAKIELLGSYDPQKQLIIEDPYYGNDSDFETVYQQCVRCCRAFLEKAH
#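 Test system – LMPTP-A phosphatase enzyme · Quantity – 0.625 nM LMPTP-A final · Reagent – OMFP substrate, 400 µM final · Dosing – one test concentration per compound, 20 µM, with 3% DMSO overall · Timing – 50 min enzyme reaction at room temperature, protected from light · Detection – fluorescence intensity · Controls – substrate-only low control, DMSO enzyme-plus-substrate high control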
# Scp1 inh – blocks human Scp-1 phosphatase activity; Q9GZU7; inhibition, % at 20 µM; 340,000 tested, 0.88% active; Recombinant Scp1, phosphopeptide, malachite green phosphate absorbance;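 active = inhibition above about 50% at 20 µM, limit read from the data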;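 also: plate controls were DMSO wells with enzyme for no effect and wells lacking enzyme for full effect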
# Target sequence (Q9GZU7 76-261 limits assumed): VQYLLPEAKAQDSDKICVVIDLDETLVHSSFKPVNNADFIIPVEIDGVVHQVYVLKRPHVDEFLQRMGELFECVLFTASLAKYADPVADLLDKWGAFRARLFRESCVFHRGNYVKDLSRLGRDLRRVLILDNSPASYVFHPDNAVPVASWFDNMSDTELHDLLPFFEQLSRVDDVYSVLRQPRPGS
#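 Test system: SCP-1 phosphatase catalytic domain, residues 76-261 | Compound dosing: One concentration, 20 µM, with 1.0% DMSO | Schedule: 45 min room-temperature reaction, 5 min colour, 30 min stabiliser | Detection: Absorbance at 630 nm | Read-out basis: % inhibition of SCP-1 phosphate liberation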
# STEP inh – blocks human striatal-enriched tyrosine phosphatase; 360,000 tested, 0.25% active; AID 588621; inhibition, % at 20 µM; recombinant STEP, OMFP fluorogenic substrate, fluorescence;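 active = inhibition at 20 µM, scaled per plate between control wells, above about 37%, limit read from the data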;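 also: 0% = DMSO with enzyme and substrate and 100% = substrate only without enzyme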
#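 Test system: STEP tyrosine phosphatase / Reagent: OMFP at 25 µM / Doses: 20 µM, 1% DMSO / Read-out: percent inhibition scaled to no-enzyme and uninhibited-enzyme controls, plate-pattern corrected / Detection: FITC-channel fluorescence of OMFP product / Medium: Bis-Tris buffer pH 6.0, 2.5 mM DTT, 0.005% Tween 20 / Schedule: 20 min at room temperature, dark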
# SUMO1-SIM PPI – SUMO1-SIM interaction modulation | P63165 | SUMO1 binding to a labelled peptide, TR-FRET, 1 h | inhibition, % at 20 µM | 360,000 tested, 0.33% active | AID 602429; in the data active = inhibition above about 37%
# Target sequence (P63165 whole entry, looked up): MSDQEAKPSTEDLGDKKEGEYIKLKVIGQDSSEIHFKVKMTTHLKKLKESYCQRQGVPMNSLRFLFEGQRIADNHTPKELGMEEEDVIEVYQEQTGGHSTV
# DNMT1 inh – DNMT1 (human) enzyme inhibition. P26358. DNMT1 molecular beacon, Hinp1I cleavage, fluorescence. inhibition (reported as % activation of signal), % at 10 µM. 360,000 tested, 0.83% active; in the data active = inhibition above about 50%
# Active calls of the source: *; . = no result shown. Shown are actives, neighbours in structure and some others; about 2.4% of the full set was active somewhere.
SMILES,NadD block,LMPTP inh,Scp1 inh,STEP inh,SUMO1-SIM PPI,DNMT1 inh
COc1ccccc1NC(=O)COC(=O)C1CC2CCCC(C1)C2=O (stereo not given),0,-1,-12,1,6,6
COC(C[C@H](O)CC(=O)[C@H](C)OCc1ccccc1)OC,-4,-3,-2,-4,1,4
COC(=O)CCC(=O)OC1(C)C(=O)C=C2C=C(c3ccsc3)OC=C2C1=O (stereo not given),35*,5,7,0,19,-3
COc1cc(/C=C(\C#N)C(=O)NCc2ccccc2)ccc1OCc1ccc(C(=O)O)cc1,4,0,2,-1,-10,0
O=C1CNc2cc(Cl)ccc2N1,-5,0,.,-2,-14,-1
Cc1ccc(OCC(=O)Nc2ccncc2)c(C)c1,-4,-2,-2,2,5,-2
CCOC1=CC2=C(C(=O)C(Cl)=CC2=O)[C@@H]2CN(S(=O)(=O)c3ccc(C)cc3)[C@@H](c3ccccc3)[C@H]12,37*,11,.,1,-5,-58
COc1ccc(NC(=O)/C(N=Nc2ccc(Cl)c(S(=O)(=O)Nc3ccc(Cl)cc3)c2)=C(\C)O)cc1,31*,3,-10,1,3,-2
O=C(CSc1nc2ccccc2n1CCc1ccccc1)N1CCOCC1,4,-2,-3,-1,4,-4
Cc1cc(C(=O)Nc2cccc(O)c2)c(C)o1,0,1,0,0,37*,-6
COc1ccc(OC)c(Nc2nc(-c3sc(N)nc3C)cs2)c1,32*,2,-3,2,6,-38
O=C(Cc1ccc(-n2c(=O)c3ccccc3n(Cc3ccccc3F)c2=O)cc1)NCC1CCCO1 (stereo not given),1,2,3,0,2,7
Cc1noc(/C=C/c2ccco2)c1S(=O)(=O)N1CCC(C(=O)N2CCc3ccccc3C2)CC1,47*,5,-11,7,1,28
Cc1ccc(C(C)C)c(OCc2ccc(C(=O)N/N=C/c3ccc(O)c(O)c3)cc2)c1,34*,4,-8,-1,4,-16
Cc1cc(=O)oc2cc(NC(=S)NCc3ccccn3)ccc12,2,0,-6,-2,-5,-3
COCCn1c(=NC(=O)c2cccs2)sc2cc(NC(C)=O)ccc21,-9,0,-5,-1,-1,-6
Cc1c(C(=O)N2CCCc3ccccc32)oc2ccc(S(=O)(=O)N3CCOCC3)cc12,-7,-1,-8,3,0,-2
Cc1[nH]c(=O)sc1C(=O)NCc1ccc([N+](=O)[O-])cc1,0,-9,.,2,-23,-2
C[C@@H]1CN([C@H](C)CO)C(=O)c2cc(NC(=O)Nc3ccc(C(F)(F)F)cc3)ccc2O[C@H]1CN(C)Cc1ccc(Cl)c(Cl)c1,33*,2,-2,-2,4,-28
O=C(CSc1nc2ccccc2c(=O)[nH]1)c1ccc(O)c(O)c1,-2,18,55*,2,22,14
O=C(c1cc2nc(-c3ccccc3)cc(C(F)(F)F)n2n1)N1CCOCC1,0,0,-2,-2,-17,2
O=C(Cc1ccc(-n2c(=O)c3ccccc3n(Cc3ccc(F)cc3)c2=O)cc1)NCC1CCCO1 (stereo not given),6,0,-30,2,40*,1
CCOC(=O)C1=C(N)Oc2cc(O)ccc2C1c1ccc(F)cc1F (stereo not given),-1,2,-11,-4,8,-3
COCCNc1nc(NCc2cc(-c3ccc(OC)cc3)no2)c2sccc2n1,3,57*,.,2,7,-7
CCN(CC)c1ccc(Nc2nc(N3CCOCC3)c3ccccc3n2)cc1,-7,8,-7,5,0,-9
SMILES,NadD block,LMPTP inh,Scp1 inh,STEP inh,SUMO1-SIM PPI,DNMT1 inh
Nc1c(C(=O)NCC2CCCO2)sc2nc3c(c(-c4ccco4)c12)CC/C3=C\c1ccco1 (stereo not given),93*,70*,81*,37*,69*,101*
Cc1c(C)c2ccc(OCC(=O)Nc3ccccn3)cc2oc1=O,-7,0,6,0,55*,-1
O=c1cc(-c2ccccc2)oc2cc(O)c(O)c(O)c12,-4,50,1,4,1,9
O=C1C=CC(=O)c2c(O)c(N3CCN(CCOCCO)CC3)c(Br)c(O)c21,62*,77*,70*,86*,109*,98*
O=C(Nc1nc2ccccc2s1)c1cc(-c2ccco2)nc2ccccc12,23,0,4,1,13,8
CCCN(C1CCS(=O)(=O)C1)S(=O)(=O)c1ccc(F)cc1 (stereo not given),-5,-2,-5,3,3,7
CC(/C=C1\SC(=S)N(NC(=O)c2ccc(C)cc2)C1=O)=C\c1ccccc1,30*,2,0,2,7,4
O=C(CN1C(=O)NC2(CCCCC2)C1=O)NCc1ccc2c(c1)OCO2,10,-1,-1,2,0,2
COc1cccc(CNc2nc(NCC3CC3)nc3ccsc23)c1OC,-8,60*,.,-2,2,-5
Cc1cccc(Nc2ccccc2C(=O)OCC(=O)NCc2ccco2)c1C,1,2,23,1,5,41
Cc1cc(N2CCN(C(C(=O)NC3CCCC3)c3ccc(F)cc3)CC2)c2ccccc2n1 (stereo not given),.,45,.,.,-1,.
CC(NC(=O)Cn1ncc(Cl)c(Cl)c1=O)C12CC3CC(CC(C3)C1)C2 (stereo not given),8,1,0,-1,9,59*
CC(/C=C/c1ccc(N(C)C)cc1)=N\N=C1\NC(=O)CC(C(=O)Nc2ccccc2)S1 (stereo not given),49*,3,-8,-5,-6,-24
O=C(NCCN1CCOCC1)C1CCN(S(=O)(=O)N2CCCCC2)CC1,0,0,1,0,64*,1
Cc1cc(C(=O)NC2CCCc3c2cnn3-c2ccc(C)c(C)c2)n(C)n1 (stereo not given),2,1,79*,0,-2,1
O=c1[nH][nH]c2c(N=Cc3ccccc3O)ccc(F)c12,22,70*,91*,94*,92*,118*
O=C(NN1C(=O)/C(=C/C=C/c2ccco2)SC1=S)c1ccccc1O,40*,61*,74*,14,77*,91*
CCCc1ccc(S(=O)(=O)N2CCN(C(=O)CN3C(=O)NC(C)(C4CC4)C3=O)CC2)cc1 (stereo not given),5,0,.,-1,-1,-1
O=C(COc1ccc(/C=N/NC(=O)c2cc3ccccc3o2)cc1Cl)Nc1ccccc1,-2,32,80*,54*,-2,71*
CC(C)C(=O)NC(c1cccs1)c1cc([N+](=O)[O-])c2cccnc2c1O (stereo not given),9,13,-30,5,-16,-14
CCn1cc(C(=O)O)c(=O)c2cc(F)c(N3CCN(C(=S)NC(=O)c4ccc(F)cc4)CC3)cc21,4,68*,19,2,6,1
